Assay type in all cases: functional
In one assay the test system is Staphylococcus aureus. Description: Antibacterial activity against Staphylococcus aureus after 16 to 18 hrs by serial dilution method. Particulars: for MIC: Staphylococcus aureus. The essentials:
(§1)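 The test compound was dissolved in DMF and serially diluted. A standard drop of the prepared microbial culture was added to each dilution, and tubes were incubated at 37 °C for 16–18 h. MIC was taken as the highest dilution that stayed clear with no visible turbidity.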

The next assay concerns Escherichia coli. The assay can be described thus: Antibacterial activity against Escherichia coli after 16 to 18 hrs by serial dilution method. Particulars: for MIC: Escherichia coli. In a few lines: as §1
Another assay deals with Pseudomonas aeruginosa. The assay can be described thus: Antibacterial activity against Pseudomonas aeruginosa after 16 to 18 hrs by serial dilution method. Particulars: for MIC: Pseudomonas aeruginosa. In a few lines: as §1
The test system of the next assay is Klebsiella pneumoniae. The assay can be described thus: Antibacterial activity against Klebsiella pneumoniae after 16 to 18 hrs by serial dilution method. Particulars: for MIC: Klebsiella pneumoniae.
The next assay concerns Talaromyces marneffei. Description: Antifungal activity against Penicillium marneffei after 16 to 18 hrs by serial dilution method. Particulars: for MIC: Talaromyces marneffei. The essentials: as §1
Assay [1] concerns Trichophyton mentagrophytes. The assay can be described thus: Antifungal activity against Trichophyton mentagrophytes after 16 to 18 hrs by serial dilution method. Particulars: for MIC: Trichophyton mentagrophytes.
The next assay deals with Aspergillus flavus. Description: Antifungal activity against Aspergillus flavus after 16 to 18 hrs by serial dilution method. Particulars: for MIC: Aspergillus flavus. The essentials: as §1
The subject of the next assay is Aspergillus fumigatus. The assay can be described thus: Antifungal activity against Aspergillus fumigatus after 16 to 18 hrs by serial dilution method. Particulars: for MIC: Aspergillus fumigatus.

Values after ≈ are worked out from the molar mass of the structure shown.

Regarding `Cc1cccc(OCc2ccccc2-c2nnc(SCc3ccc(Cl)cc3Cl)o2)c1`, the “inhibition zone (IZ)” value stood at 16 mm in the assay on Staphylococcus aureus; 16 mm in the assay with Escherichia coli; 16 mm in the assay with Pseudomonas aeruginosa; 16 mm in the assay with Klebsiella pneumoniae; 16 mm in the assay on Talaromyces marneffei; 11 mm in assay [1]. The “inhibition zone (IZ)” value in the assay on Aspergillus flavus is 11 mm; in the assay on Aspergillus fumigatus, 16 mm. The MIC in the assay with Staphylococcus aureus is 6.25 µg/mL (≈ 13.7 µM); against Escherichia coli it was 6.25 µg/mL (≈ 13.7 µM); in the assay on Pseudomonas aeruginosa, 6.25 µg/mL (≈ 13.7 µM); in the assay on Klebsiella pneumoniae it was 6.25 µg/mL (≈ 13.7 µM); against Talaromyces marneffei, 6.25 µg/mL (≈ 13.7 µM); in assay [1], 12.5 µg/mL (≈ 27.3 µM). Moreover, the minimal inhibitory concentration (MIC) with Aspergillus flavus came out at 12.5 µg/mL (≈ 27.3 µM); against Aspergillus fumigatus, 6.25 µg/mL (≈ 13.7 µM).

As to `Cc1cccc(OCc2ccccc2-c2nnc(SCc3ccccc3)o2)c1`, the “inhibition zone (IZ)” value (in the assay on Staphylococcus aureus; in the assay on Escherichia coli; in the assay with Pseudomonas aeruginosa; in the assay with Klebsiella pneumoniae; in the assay on Talaromyces marneffei; in assay [1]) was below 10 mm each time. Moreover, the “inhibition zone (IZ)” value in the assay on Aspergillus flavus and in the assay on Aspergillus fumigatus was below 10 mm each time. Further, the MIC (against Staphylococcus aureus; against Escherichia coli; in the assay with Pseudomonas aeruginosa; against Klebsiella pneumoniae; against Talaromyces marneffei; in assay [1]) was 25 µg/mL (≈ 64.4 µM) throughout. The MIC in the assay with Aspergillus flavus and against Aspergillus fumigatus was 25 µg/mL (≈ 64.4 µM) throughout.

As to `Cc1cc(C)cc(-c2nnc(-c3ccccc3COc3ccc(Cl)cc3)o2)c1`, the “inhibition zone (IZ)” value (with Staphylococcus aureus; in the assay with Escherichia coli; with Pseudomonas aeruginosa; in the assay with Klebsiella pneumoniae; in the assay on Talaromyces marneffei; in assay [1]) was 11 mm in each case. The “inhibition zone (IZ)” value in the assay on Aspergillus flavus and in the assay with Aspergillus fumigatus was 11 mm each time. Moreover, the MIC (in the assay with Staphylococcus aureus; in the assay with Escherichia coli; against Pseudomonas aeruginosa; in the assay on Klebsiella pneumoniae; with Talaromyces marneffei; in assay [1]) was 12.5 µg/mL (≈ 32 µM) in each case. The MIC against Aspergillus flavus and against Aspergillus fumigatus was 12.5 µg/mL (≈ 32 µM) throughout.

For `COc1cc(-c2nnc(-c3ccccc3COc3ccc(Cl)cc3)o2)cc(OC)c1OC`, the “inhibition zone (IZ)” value (with Staphylococcus aureus; in the assay with Escherichia coli; with Pseudomonas aeruginosa; in the assay on Klebsiella pneumoniae; with Talaromyces marneffei; in assay [1]) was 16 mm throughout. Also, the “inhibition zone (IZ)” value with Aspergillus flavus and in the assay on Aspergillus fumigatus was 16 mm each time. The MIC (against Staphylococcus aureus; against Escherichia coli; in the assay on Pseudomonas aeruginosa; against Klebsiella pneumoniae; against Talaromyces marneffei; in assay [1]) was 6.25 µg/mL (≈ 13.8 µM) in each case. Further, the MIC against Aspergillus flavus and in the assay on Aspergillus fumigatus was 6.25 µg/mL (≈ 13.8 µM) throughout.

On to `Cc1cccc(OCc2ccccc2-c2nnc(-c3cccc4ncccc34)o2)c1`, for which the “inhibition zone (IZ)” value (in the assay with Staphylococcus aureus; in the assay with Escherichia coli; with Pseudomonas aeruginosa; in the assay on Klebsiella pneumoniae; with Talaromyces marneffei; in assay [1]) was below 10 mm in each case. The “inhibition zone (IZ)” value with Aspergillus flavus and with Aspergillus fumigatus was below 10 mm in each case. The MIC (with Staphylococcus aureus; against Escherichia coli; in the assay on Pseudomonas aeruginosa; against Klebsiella pneumoniae; against Talaromyces marneffei; in assay [1]) was 25 µg/mL (≈ 63.5 µM) each time. Also, the MIC with Aspergillus flavus and against Aspergillus fumigatus was 25 µg/mL (≈ 63.5 µM) each time.

For the compound `Cc1cccc(CSc2nnc(-c3ccccc3COc3ccc(Cl)cc3)o2)c1`, the “inhibition zone (IZ)” value (in the assay on Staphylococcus aureus; in the assay with Escherichia coli; in the assay with Pseudomonas aeruginosa; with Klebsiella pneumoniae; in the assay with Talaromyces marneffei; in assay [1]) was 11 mm each time. For the same compound, the “inhibition zone (IZ)” value in the assay with Aspergillus flavus and in the assay with Aspergillus fumigatus was 11 mm each time. For the same compound, the MIC (in the assay with Staphylococcus aureus; with Escherichia coli; in the assay with Pseudomonas aeruginosa; in the assay with Klebsiella pneumoniae; with Talaromyces marneffei; in assay [1]) was 12.5 µg/mL (≈ 29.6 µM) throughout. Moreover, the MIC against Aspergillus flavus and against Aspergillus fumigatus was 12.5 µg/mL (≈ 29.6 µM) throughout.

Regarding `Cc1cc(C)cc(-c2nnc(-c3ccccc3COc3ccccc3C)o2)c1`, the “inhibition zone (IZ)” value (in the assay on Staphylococcus aureus; in the assay with Escherichia coli; in the assay on Pseudomonas aeruginosa; in the assay on Klebsiella pneumoniae; in the assay with Talaromyces marneffei; in assay [1]) was 11 mm throughout. The “inhibition zone (IZ)” value is 11 mm in the assay with Aspergillus flavus and 16 mm in the assay on Aspergillus fumigatus. Besides, the MIC (against Staphylococcus aureus; against Escherichia coli; with Pseudomonas aeruginosa; in the assay with Klebsiella pneumoniae; in the assay on Talaromyces marneffei; in assay [1]) was 12.5 µg/mL (≈ 33.7 µM) each time. Also, the MIC worked out at 12.5 µg/mL (≈ 33.7 µM) in the assay on Aspergillus flavus and 6.25 µg/mL (≈ 16.9 µM) with Aspergillus fumigatus.

Turning to `Cc1cccc(OCc2ccccc2-c2nn(CNc3cccc(C(F)(F)F)c3)c(=S)o2)c1`, the “inhibition zone (IZ)” value in the assay with Staphylococcus aureus came to 16 mm; in the assay on Escherichia coli, 16 mm; in the assay on Pseudomonas aeruginosa, 16 mm; with Klebsiella pneumoniae, 16 mm; with Talaromyces marneffei, 11 mm; in assay [1], 11 mm. Moreover, the “inhibition zone (IZ)” value in the assay with Aspergillus flavus and with Aspergillus fumigatus was 16 mm in each case. The MIC in the assay with Staphylococcus aureus was determined as 6.25 µg/mL (≈ 13.3 µM); with Escherichia coli, 6.25 µg/mL (≈ 13.3 µM); against Pseudomonas aeruginosa, 6.25 µg/mL (≈ 13.3 µM); in the assay on Klebsiella pneumoniae it was 6.25 µg/mL (≈ 13.3 µM); against Talaromyces marneffei, 12.5 µg/mL (≈ 26.5 µM); in assay [1], 12.5 µg/mL (≈ 26.5 µM). For the same compound, the MIC with Aspergillus flavus and in the assay with Aspergillus fumigatus was 6.25 µg/mL (≈ 13.3 µM) each time.

In the case of `Cc1cccc(OCc2ccccc2-c2nn(CNc3cc(C)ccc3Cl)c(=S)o2)c1`, the “inhibition zone (IZ)” value (in the assay with Staphylococcus aureus; with Escherichia coli; with Pseudomonas aeruginosa; in the assay with Klebsiella pneumoniae; in the assay on Talaromyces marneffei; in assay [1]) was below 10 mm throughout. The “inhibition zone (IZ)” value in the assay with Aspergillus flavus and in the assay on Aspergillus fumigatus was below 10 mm in each case. Further, the MIC (against Staphylococcus aureus; in the assay with Escherichia coli; against Pseudomonas aeruginosa; with Klebsiella pneumoniae; against Talaromyces marneffei; in assay [1]) was 25 µg/mL (≈ 55.3 µM) in each case. For the same compound, the MIC against Aspergillus flavus and in the assay on Aspergillus fumigatus was 25 µg/mL (≈ 55.3 µM) throughout.

On to `Cc1ccc(OCc2ccccc2-c2nn(CNc3ccc(Cl)cc3C(=O)C(F)(F)F)c(=S)o2)cc1`, for which the “inhibition zone (IZ)” value (with Staphylococcus aureus; in the assay with Escherichia coli; with Pseudomonas aeruginosa; in the assay on Klebsiella pneumoniae; in the assay on Talaromyces marneffei; in assay [1]) was below 10 mm in each case. Moreover, the “inhibition zone (IZ)” value in the assay on Aspergillus flavus and in the assay with Aspergillus fumigatus was below 10 mm each time. The MIC (against Staphylococcus aureus; in the assay with Escherichia coli; in the assay with Pseudomonas aeruginosa; against Klebsiella pneumoniae; against Talaromyces marneffei; in assay [1]) was 25 µg/mL (≈ 46.8 µM) throughout. In addition, the MIC with Aspergillus flavus and against Aspergillus fumigatus was 25 µg/mL (≈ 46.8 µM) in each case.

For `Cc1ccccc1OCc1ccccc1-c1nn(CNc2ccc(Cl)cc2C(=O)C(F)(F)F)c(=S)o1`, the “inhibition zone (IZ)” value (with Staphylococcus aureus; in the assay with Escherichia coli; in the assay on Pseudomonas aeruginosa; with Klebsiella pneumoniae; in the assay with Talaromyces marneffei; in assay [1]) was below 10 mm throughout. In addition, the “inhibition zone (IZ)” value with Aspergillus flavus and in the assay with Aspergillus fumigatus was below 10 mm each time. Also, the MIC (in the assay with Staphylococcus aureus; against Escherichia coli; against Pseudomonas aeruginosa; against Klebsiella pneumoniae; against Talaromyces marneffei; in assay [1]) was 25 µg/mL (≈ 46.8 µM) in each case. Moreover, the MIC in the assay on Aspergillus flavus and in the assay with Aspergillus fumigatus was 25 µg/mL (≈ 46.8 µM) throughout.

In the case of `Cc1ccc(Cl)c(NCn2nc(-c3ccccc3COc3ccc(Cl)cc3)oc2=S)c1`, the “inhibition zone (IZ)” value (with Staphylococcus aureus; with Escherichia coli; in the assay with Pseudomonas aeruginosa; with Klebsiella pneumoniae; in the assay with Talaromyces marneffei; in assay [1]) was below 10 mm each time. In addition, the “inhibition zone (IZ)” value in the assay with Aspergillus flavus and in the assay on Aspergillus fumigatus was below 10 mm throughout. Also, the MIC (in the assay with Staphylococcus aureus; with Escherichia coli; against Pseudomonas aeruginosa; in the assay with Klebsiella pneumoniae; against Talaromyces marneffei; in assay [1]) was 25 µg/mL (≈ 52.9 µM) in each case. Moreover, the MIC with Aspergillus flavus and against Aspergillus fumigatus was 25 µg/mL (≈ 52.9 µM) each time.

Broadly, the MIC is the lowest concentration that inhibits growth of the organism. Low values mean greater potency, high ones weaker potency.

The values above are taken from ChEMBL document CHEMBL1275272, “Synthesis, characterization and antimicrobial activity of some disubstituted 1,3,4-oxadiazoles carrying 2-(aryloxymethyl)phenyl moiety” (2010).
